Screening results deposited in PubChem BioAssay by several laboratories.
In the library only some 1.8% were active in any assay of this set; here they are far more common.
APJ antag = antagonists of human apelin receptor APJ, primary screen, CHO-K1 cells, beta-arrestin complementation, luminescence; hit rate 0.32% among 330,000; P35414; inhibition, % at 20 µM; AID 2521, 2010;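 active = inhibition above about 40% at 20 µM, limit read from the data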;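 note: cells challenged with 10 nM apelin-13 agonist together with compound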
Target sequence (P35414 whole entry, looked up): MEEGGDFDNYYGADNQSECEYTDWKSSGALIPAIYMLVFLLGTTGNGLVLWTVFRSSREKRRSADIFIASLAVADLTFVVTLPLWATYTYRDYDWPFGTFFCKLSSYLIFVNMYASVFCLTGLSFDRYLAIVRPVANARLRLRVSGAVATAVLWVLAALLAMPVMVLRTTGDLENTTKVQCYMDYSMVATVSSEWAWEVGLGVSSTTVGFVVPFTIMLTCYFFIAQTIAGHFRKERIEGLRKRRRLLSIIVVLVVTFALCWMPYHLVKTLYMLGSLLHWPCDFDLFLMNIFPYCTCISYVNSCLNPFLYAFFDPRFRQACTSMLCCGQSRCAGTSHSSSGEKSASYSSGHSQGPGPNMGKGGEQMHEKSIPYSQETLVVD
APJ agonist = agonists of human apelin receptor APJ, primary screen, CHO-K1 cells, PathHunter beta-arrestin, luminescence; 0% DMSO wells, 100% apelin; activation, % at 20 µM; hit rate 0.11% among 330,000; AID 2520, 2010;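 active = activation more than six SD over the plate average, tested at 20 µM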
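Incubation: overnight seeding, 90 min compound at 25 °C, 1 h detection; test system: PathHunter CHO-K1 APJ (AGTRL-1) beta-arrestin reporter cells; amount: 1000 cells/well; doses: one dose, 20 µM compound, 1% DMSO; measured by: beta-gal luminescence; measure: agonist-driven arrestin binding to APJ; benchmarks: negative DMSO alone, positive Apelin-13 at 10 nM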
CCR6 antagonist = CCR6 receptor antagonists, primary screen, cell-based, CHO-K1, luminescence, beta-arrestin, uHTS | C-C chemokine receptor type 6 (Homo sapiens), P51684 | hit rate 0.49% among 340,000 | CHO-K1 CCR6 PathHunter beta-arrestin, CCL20-stimulated | inhibition, % at 20 µM;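 active = compounds whose inhibition of the agonist-driven luminescence signal at 20 µM reaches about 50%, limit read from the data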;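 note: cells stimulated with CCL20 at 14 nM final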
B2AR ag = beta2AR agonists driving receptor internalization, primary screen, cell-based, FAP fluorogen, flow cytometry; Beta-2 adrenergic receptor (Homo sapiens), P07550; Am2.2-beta2AR cells; response, % (no concentration beside the values); hit rate 0.43% among 340,000; AID 504454, 2011;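 active = response above a set limit, near 3 SD of response in nonfluorescent compounds, cut at about 42% in these data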
CXCR6 inh = CXCR6 receptor inhibitors, primary screen, cell-based, beta-arrestin, luminescence, CHO-K1 PathHunter, 1536-well; hit rate 0.36% among 360,000; inhibition, % at 20 µM; C-X-C chemokine receptor type 6 (Homo sapiens), O00574; in the data active = inhibition above about 34%, passing the limit was not always enough;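 note: antagonist mode with CXCL16 agonist at 10 nM final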
EBI2 block = EBI2 receptor antagonists, beta-arrestin recruitment, primary screen, cell-based, luminescence, 7a,25-OHC stimulation, uHTS; inhibition, % at 5 µM; hit rate 0.81% among 360,000; 7a,25-OHC stimulated; G-protein coupled receptor 183 (Homo sapiens), P32249; in the data active = inhibition above about 38%;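 note: enzyme fragment complementation signal reports receptor beta-arrestin coupling in cells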
EBI2 conf = EBI2 antagonist hit retest, beta-arrestin, confirmation, cell-based, single concentration, luminescence, 7a,25-OHC stimulation | AID 651997, 2013 | hit rate 29% among 2,400 | 7a,25-OHC antagonism | shares compounds with EBI2 block | inhibition, % at 5 µM;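 active = inhibition of at least 50%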
EBI2 ag = EBI2 agonist activity of antagonist hits, confirmation, counter-screen for EBI2 antagonist project, cell-based, single concentration, agonist mode, luminescence | shares compounds with EBI2 block | EBI2-expressing cells, 60 min; 0% vehicle, 100% 7α,25-dihydroxycholesterol control | activation, % at 5 µM | AID 652000, 2013 | 2,400 tested, under 10 active;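 active = activation of at least 50%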
bGal cs = E. coli beta-galactosidase enzyme inhibition, confirmation, counter-screen for EBI2 antagonist project, biochemical, luminescence, single concentration; shares compounds with EBI2 block; purified beta-galactosidase, luminescent Galacton Star, 15 min; inhibition, % at 5 µM; hit rate 1% among 2,400;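 active = replicate-average signal at least 3 plate SD below neutral wells, shown as high inhibition, flagging enzyme-inhibiting false positives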;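 note: higher means stronger loss of beta-gal luminescence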
Of the large screens only hits and unclear results are named; the others gave an inactive call (follow-up assays come after a bar, where shown).

CSc1nc(-c2ccccc2)nn1C(=O)c1ccccc1	none
CCN(CC(=O)NCc1ccc(Cl)cc1)C(=O)/C=C/c1ccccc1	EBI2 block 76 | EBI2 conf inactive | EBI2 ag inactive | bGal cs inactive
O=C(COc1ccc([N+](=O)[O-])cc1)N1CCN(c2nnc(-c3ccccc3)c3ccccc23)CC1	EBI2 block 68.1 | EBI2 conf inactive | EBI2 ag inactive | bGal cs inactive
CCOc1ccc(OCC(=O)N2CCC3(CC2)CC(=O)c2ccccc2O3)cc1	EBI2 block 84.4 | EBI2 conf 51.7 | EBI2 ag inactive | bGal cs inactive
O=C(COC(=O)C12CC3CC(CC(C3)C1)C2)NNC(=O)c1ccccc1	none
Cc1ccc(C(=O)NCCCN2CCN(CCCNC(=O)c3ccc(C)cc3)CC2)cc1	none
COc1ccc(-c2cc(C(=O)N3CCN(S(=O)(=O)c4ccc(C)cc4)CC3)[nH]n2)cc1	EBI2 block 53 | EBI2 conf inactive | EBI2 ag inactive | bGal cs inactive
COc1cccc(C2=CC(=O)C[C@H](c3ccc(Cl)cc3)C2)c1	EBI2 block 46.4 | EBI2 conf inactive | EBI2 ag inactive | bGal cs inactive
COc1cccc(OC)c1C(=O)Nc1ccccc1Sc1ccccc1	none
CCNC(=O)C1CCCN(C(=O)Cc2cccs2)CC1 (centres undefined)	none (no result: APJ antag, APJ agonist, CCR6 antagonist, B2AR ag)
CCCOc1ccc(C(=O)Nc2ccc(NC(=O)c3cccs3)cc2)cc1	none
CCc1nc2ccc(C(=O)Nc3cc(-c4ccccc4)ccc3OC)cn2c1N(C)C(=O)c1cccc(OC)c1	EBI2 block 42.9 (no result: APJ antag, APJ agonist, CCR6 antagonist, B2AR ag) | EBI2 conf inactive | EBI2 ag inactive | bGal cs inactive
CCCCOC(=O)C(C#N)c1nc2ccccc2nc1N1CCN(Cc2ccc3c(c2)OCO3)CC1 (centres undefined)	EBI2 block 46 | EBI2 conf inactive | EBI2 ag inactive | bGal cs inactive
CCOC(=O)[C@]12CCC=C1N(Cc1ccccc1)C(=O)[C@H](CC(=O)NCc1cccs1)C2	none (no result: APJ antag, APJ agonist, CCR6 antagonist, B2AR ag)
COc1ccc(N2CCN(C(=O)c3cc(=O)c4cc(C)ccc4o3)CC2)cc1	EBI2 block 92 | EBI2 conf 82 | EBI2 ag inactive | bGal cs inactive
Cc1ccc(-c2nnc(N3CCN(C(=O)COc4ccccc4)CC3)c3ccccc23)cc1	EBI2 block 86.2 | EBI2 conf 53.0 | EBI2 ag inactive | bGal cs inactive
COc1ccc(C(=O)N2CCN(S(=O)(=O)c3ccc(Br)cc3)CC2)cc1	EBI2 block 52 | EBI2 conf inactive | EBI2 ag inactive | bGal cs inactive
COc1ccc([C@H]2CC(=O)C=C(c3ccc4ccccc4c3)C2)cc1OC	EBI2 block 61.9 | EBI2 conf 50.9 | EBI2 ag inactive | bGal cs inactive
CCOc1ccccc1N1CCN(C(=O)c2ccc3[nH]c4c(c3c2)CCCC4)CC1	none
COc1ccc(/C=N/NC(=O)Nc2cccc3nsnc23)c(OC)c1	EBI2 block 52.6 | EBI2 conf inactive | EBI2 ag inactive | bGal cs inactive
CC1(C(=O)NS(=O)(=O)c2ccccc2Cl)CCN1C(=O)c1ccccc1CCc1ccccc1 (centres undefined)	none (no result: APJ antag, APJ agonist, CCR6 antagonist, B2AR ag)
N#C/C(=C\c1ccc(Cl)c([N+](=O)[O-])c1)c1ccccn1	EBI2 block 53 | EBI2 conf 58 | EBI2 ag inactive | bGal cs inactive
